# Published values of several laboratories.
# Compare with care: the assays were run in different laboratories.
# Target: Platelet-derived growth factor receptor beta (PDGFRB, Homo sapiens, UniProt P09619)
SMILES,observed,method,concentration,remaining binding
CCN(CC)CCCCNc1ncc2cc(-c3cc(OC)cc(OC)c3)c(NC(=O)NC(C)(C)C)nc2n1,cell-free assay,competition with immobilised ligand,1 µM,38%
C[C@@H](c1ccc(-n2cnc3c(N)ncnc32)cc1)N1CCc2nn(C)c(Cc3ccccc3)c2C1=O,binding,competition with immobilised ligand,0.1 µM,17%
COc1cnc(Nc2cccc(S(N)(=O)=O)c2)nc1N1CCN(c2ccccc2)CC1,binding,competition with immobilised ligand,1 µM,87%
O=C(Nc1cnc(Oc2ccc(F)cc2)nc1)N1CCc2ncccc2[C@@H]1c1ccc(F)cc1,cell-free assay,competition with immobilised ligand,1 µM,100%
C[C@@H]1CN(c2ccc3ncc(-c4ccc5[nH]nc(C6CC6)c5c4)n3n2)C[C@H](C)O1,binding,competition with immobilised ligand,0.5 µM,12%
CN(CCCC(F)(F)F)c1nccc(-c2cnn3ncccc23)n1,binding,,1 µM,95%
N#Cc1ccccc1CSc1nnc2c(n1)[nH]c1ccccc12,binding,competition with immobilised ligand,10 µM,91%
O=C(c1ccc(Nc2ncc(Cl)c(-c3ccc(Cl)s3)n2)cc1)N1CCC(N2CCCC2)CC1,binding,competition with immobilised ligand,1 µM,0%
COC(=O)Nc1nc2ccc(C(=O)c3ccccc3)cc2[nH]1,cell-free assay,competition with immobilised ligand,10 µM,3.2%
COc1ncc2cc3ccccc3nc2c1C#N,cell-free assay,competition with immobilised ligand,5 µM,97%
Cc1cnn2ncc(-c3ccnc(N(C)C)n3)c2c1,binding,,1 µM,100%
C=CC(=O)N1CCC(C(=O)NCC(=O)N2CCN(c3nc(-c4cnc(N)nc4C(F)F)nc(N4CCOCC4)n3)CC2)CC1,binding,competition with immobilised ligand,1 µM,100%
COCCOc1nc(-c2ccc(Cl)nc2)nc2c1CN(C(=O)c1ncn3ccccc13)CC2,cell-free assay,competition with immobilised ligand,0.1 µM,100%
CN(c1nccc(-c2cnn3ncccc23)n1)C1CC1,binding,,1 µM,98%
CNC(=O)Nc1ccc2c(c1)[C@@]1(CC2)OC(=O)N(CC(=O)N(Cc2ccc(F)cc2)[C@@H](C)C(F)(F)F)C1=O,cell-free assay,competition with immobilised ligand,1 µM,87%
O=C(c1ccc(Nc2nccc(-c3cc4ccccc4s3)n2)cc1)N1CCC(N2CCCC2)CC1,binding,competition with immobilised ligand,1 µM,11%
N[C@H]1CCN(c2nccc(-c3cnn4ncccc34)n2)C1,binding,,1 µM,93%
Cc1cc(-n2nc(Cc3cc(F)cc(C(F)(F)F)c3)nc2C)ccc1C(N)=O,cell-free assay,competition with immobilised ligand,1 µM,98%
O=C(Nc1c[nH]nc1C(=O)NC1CCNCC1)c1cc(F)cc(F)c1,binding,competition with immobilised ligand,1 µM,100%
N#CC1(c2ccccn2)CCN(Cc2cc(C(=O)N3CCCC3)c(=O)n3ccccc23)CC1,cell-free assay,competition with immobilised ligand,1 µM,86%
CC1CCCN1c1nccc(-c2cnn3ncccc23)n1 (stereo not shown),binding,,1 µM,100%
CS(=O)(=O)NCC[C@H](NC(=O)c1cncc2c1cnn2-c1ccc(F)cc1)c1ccnc(S(C)(=O)=O)c1,cell-free assay,competition with immobilised ligand,1 µM,100%
Cc1cnc(Nc2ccc(C(=O)N3CCC(N4CCCC4)CC3)cc2)nc1-c1cc2ccccc2s1,binding,competition with immobilised ligand,1 µM,0.4%
CN(C)c1ncc(F)c(-c2cnn3ncccc23)n1,binding,,1 µM,100%
C[C@@H]1CN(c2cc(-c3n[nH]c4ccc(OC5(C)CC5)cc34)ncn2)C[C@H](C)O1,cell-free assay,competition with immobilised ligand,0.1 µM,73%
